From ChEMBL document CHEMBL1153955, “Indolylarylsulfones bearing natural and unnatural amino acids. Discovery of potent inhibitors of HIV-1 non-nucleoside wild type and resistant mutant strains reverse transcriptase and coxsackie B4 virus” (J Med Chem, 2009)

Columns and labels:
[1] = Cytotoxicity against MDCK cells by MTS assay; type: cell-based, Canis lupus familiaris; conditions: dog
[2] = Cytotoxicity against human HeLa cells assessed as drug level causing microscopically detectable alteration of normal cell morphology after 3 days; type: cell-based
Outline: (§1)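 Serial compound dilutions added to confluent HeLa or Vero monolayers. MCC = minimum concentration causing microscopically detectable alteration of cell morphology after 3 days of incubation.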

Human alphaherpesvirus 1 [3] = assay: Antiviral activity against HSV1 KOS in human HEL cells assessed as protection against virus-induced cytopathicity; type: functional, organism-based; conditions: Human alphaherpesvirus 1, KOS
Influenza B virus [4] = assay: Antiviral activity against influenza B virus in MDCK cells assessed as reduction of virus-induced cytopathicity by visual cytopathic effect scoring method; type: functional, organism-based
[5] = target: Human immunodeficiency virus type 1 reverse transcriptase (Human immunodeficiency virus 1, UniProt Q72547); assay: Inhibition of HIV1 reverse transcriptase p66/p51; conditions: read-out: IC50
Sindbis virus = assay: Antiviral activity against Sindbis virus in african green monkey Vero cells assessed as protection against virus-induced cytopathicity; type: functional, organism-based
Outline: (§2)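 Confluent cell monolayers inoculated with 100 CCID₅₀ virus. After 1-2 h adsorption, residual virus removed and cultures incubated with varying compound concentrations. Cytopathicity scored once it reached completion in untreated infected controls. EC₅₀ = dose reducing virus-induced cytopathogenicity by 50%.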

[6] = Cytotoxicity against human HEL cells assessed as drug level causing microscopically detectable alteration of normal cell morphology after 3 days; type: cell-based
Human respirovirus 3 = assay: Antiviral activity against Parainfluenza virus type 3 in african green monkey Vero cells assessed as protection against virus-induced cytopathicity; type: functional, organism-based; conditions: Human respirovirus 3, Vero; outline: as §2
[7] = test system: Vesicular stomatitis virus; assay: Antiviral activity against VSV in human HEL cells assessed as protection against virus-induced cytopathicity; type: functional, organism-based
[8] = test system: Human immunodeficiency virus 1; assay: Antiviral activity against HIV1 3B in human CEM cells assessed as protection against virus-induced cytopathicity after 4 days; type: functional, organism-based; conditions: Human immunodeficiency virus 1, 3B, CCRF-CEM, 96 h
Outline: (§3)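 CEM cells (~3 × 10⁵ cells/mL) infected with ~100 CCID₅₀ per mL of HIV-1 (IIIB) or HIV-2 (ROD), then seeded into wells containing compound dilutions. After 4 days at 37 °C, syncytium (giant cell) formation was examined microscopically. EC₅₀ = concentration protecting CEM cells from HIV cytopathicity by 50%.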

[9] = Cytotoxicity against MDCK cells assessed as drug level causing microscopically detectable alteration of normal cell morphology; type: cell-based, Canis lupus familiaris; conditions: dog
[10] = test system: Respiratory syncytial virus; assay: Antiviral activity against RSV Long in human HeLa cells assessed as protection against virus-induced cytopathicity; type: functional, organism-based; outline: as §2
Punta Toro virus = assay: Antiviral activity against Punta Toro virus in african green monkey Vero cells assessed as protection against virus-induced cytopathicity; type: functional, organism-based; outline: as §2
Influenza A virus H3N2 [11] = assay: Antiviral activity against influenza H3N2 virus in MDCK cells assessed as reduction of virus-induced cytopathicity by visual cytopathic effect scoring method; type: functional, organism-based
Influenza A virus [12] = assay: Antiviral activity against influenza H1N1 virus in MDCK cells assessed as reduction of virus-induced cytopathicity by visual cytopathic effect scoring method; type: functional, organism-based
Influenza A virus [13] = assay: Antiviral activity against influenza H1N1 virus in MDCK cells assessed as reduction of virus-induced cytopathicity by MTS method; type: functional, organism-based; conditions: Influenza A virus, H1N1, MDCK
[14] = Cytotoxicity against african green monkey Vero cells assessed as drug level causing microscopically detectable alteration of normal cell morphology after 3 days; type: cell-based; conditions: chlorocebus sabaeus; outline: as §1
Coxsackievirus B4 [15] = assay: Antiviral activity against Coxsackievirus B4 in african green monkey Vero cells assessed as protection against virus-induced cytopathicity; type: functional, organism-based; conditions: Enterovirus B; outline: as §2
[16] = test system: Human immunodeficiency virus 2; assay: Antiviral activity against HIV2 ROD in human CEM cells assessed as protection against virus-induced cytopathicity after 4 days; type: functional, organism-based; conditions: Human immunodeficiency virus 2, ROD, CCRF-CEM, 96 h; outline: as §3
[17] = Cytotoxicity against feline CRFK cells by MTS assay; type: cell-based, Felis catus; conditions: cat
Influenza B virus [18] = assay: Antiviral activity against influenza B virus in MDCK cells assessed as reduction of virus-induced cytopathicity by MTS method; type: functional, organism-based
[19] = Antiproliferative activity against human Molt4/C8 cells after 3 days; type: cell-based; conditions: MOLT-4, 72 h
Outline: (§4)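 Cells seeded at 5 × 10⁴ to 7.5 × 10⁴ cells/200 µL with or without serial compound dilutions; incubated at 37 °C for 2 days (L1210) or 3 days (Molt4/C8, CEM). Cell numbers counted with a Coulter counter. CC₅₀ = concentration reducing proliferation by 50% versus untreated controls, read from plots of cell number (% of control) against concentration. Means of at least two independent experiments.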

Felid alphaherpesvirus 1 = assay: Antiviral activity against Feline herpesvirus in feline […] cells assessed as inhibition of virus-induced cytopathicity; type: functional, organism-based
Coxsackievirus B4 [20] = assay: Antiviral activity against Coxsackievirus B4 in human HeLa cells assessed as protection against virus-induced cytopathicity; type: functional, organism-based; conditions: Enterovirus B; outline: as §2
[21] = test system: Mammalian orthoreovirus 1; assay: Antiviral activity against Reovirus 1 in african green monkey Vero cells assessed as protection against virus-induced cytopathicity; type: functional, organism-based; conditions: Mammalian orthoreovirus 1, Vero; outline: as §2
Vaccinia virus = assay: Antiviral activity against Vaccinia virus Lederle in human HEL cells assessed as protection against virus-induced cytopathicity; type: functional, organism-based; conditions: Orthopoxvirus vaccinia
[22] = target: Human immunodeficiency virus type 1 reverse transcriptase (Human immunodeficiency virus 1, UniProt Q72547, L100I); assay: Inhibition of HIV1 reverse transcriptase p66/p51 L100I mutant; conditions: read-out: IC50
Outline: (§5)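 Substrate was 0.5 µg poly(rA)/oligo(dT) 10:1 (0.3 µM 3′-OH ends) with 10 µM [³H]dTTP, at 37 °C. Acid-precipitable radioactivity was counted on GF/C filters after TCA washes.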

[23] = target: Human immunodeficiency virus type 1 reverse transcriptase (Human immunodeficiency virus 1, UniProt Q72547, Y181I); assay: Inhibition of HIV1 reverse transcriptase p66/p51 Y181I mutant; conditions: read-out: IC50; outline: as §5
CCRF-CEM = assay: Antiproliferative activity against human CEM cells after 3 days; type: cell-based; conditions: 72 h; outline: as §4
Human alphaherpesvirus 2 = assay: Antiviral activity against HSV2 G in human HEL cells assessed as protection against virus-induced cytopathicity; type: functional, organism-based; conditions: Human alphaherpesvirus 2, strain G; outline: as §2
Human alphaherpesvirus 1 [24] = assay: Antiviral activity against thymidine kinase deficient and acyclovir resistant HSV1 KOS in human HEL cells assessed as protection against virus-induced cytopathicity; type: functional, organism-based; conditions: Human alphaherpesvirus 1, KOS
[25] = test system: Vesicular stomatitis virus; assay: Antiviral activity against VSV in human HeLa cells assessed as protection against virus-induced cytopathicity; type: functional, organism-based
Influenza A virus H3N2 [26] = assay: Antiviral activity against influenza H3N2 virus in MDCK cells assessed as reduction of virus-induced cytopathicity by MTS method; type: functional, organism-based
Feline coronavirus = assay: Antiviral activity against Feline coronavirus in feline […] cells assessed as inhibition of virus-induced cytopathicity; type: functional, organism-based; conditions: Alphacoronavirus 1
[27] = target: Human immunodeficiency virus type 1 reverse transcriptase (Human immunodeficiency virus 1, UniProt Q72547, K103N); assay: Inhibition of HIV1 reverse transcriptase p66/p51 K103N mutant; conditions: read-out: IC50; outline: as §5
L1210 = assay: Antiproliferative activity against mouse L1210 cells after 2 days; type: cell-based; conditions: L1210, 48 h; outline: as §4

SMILES	CC50 [1]	MCC at 72 h [2]	EC50 (Human alphaherpesvirus 1 [3])	EC50 (Influenza B virus [4])	IC50 [5]	EC50 (Sindbis virus)	MCC at 72 h [6]	EC50 (Human respirovirus 3)	EC50 [7]	EC50 [8]	MCC [9]	EC50 [10]	EC50 (Punta Toro virus)	EC50 (Influenza A virus H3N2 [11])	EC50 (Influenza A virus [12])	EC50 (Influenza A virus [13])	MCC at 72 h [14]	EC50 (Coxsackievirus B4 [15])	EC50 [16]	CC50 [17]	other results
Cc1cc(C)cc(S(=O)(=O)c2c(C(=O)NCC(N)=O)[nH]c3ccc([N+](=O)[O-])cc23)c1	> 100 µM	> 100 µM	> 20 µM	> 20 µM	0.034 µM	> 100 µM	100 µM	> 100 µM	> 20 µM	0.0024 µM	100 µM	> 100 µM	> 100 µM	> 20 µM	> 20 µM	> 20 µM	> 100 µM	> 100 µM	> 50 µM	> 100 µM	EC50 (Influenza B virus [18]): > 20 µM; IC50 [19]: > 500 µM; EC50 (Felid alphaherpesvirus 1): > 100 µM; EC50 (Coxsackievirus B4 [20]): > 100 µM; EC50 [21]: > 100 µM; EC50 (Vaccinia virus): > 20 µM; IC50 [22]: 0.206 µM; IC50 [23]: 2.91 µM; IC50 (CCRF-CEM): ≥ 500 µM; EC50 (Human alphaherpesvirus 2): > 20 µM; EC50 (Human alphaherpesvirus 1 [24]): > 20 µM; EC50 [25]: > 100 µM; EC50 (Influenza A virus H3N2 [26]): > 20 µM; EC50 (Feline coronavirus): > 100 µM; IC50 [27]: 0.417 µM; IC50 (L1210): > 500 µM
Cc1cc(C)cc(S(=O)(=O)c2c(C(=O)NC(C)CC(N)=O)[nH]c3ccc(Cl)cc23)c1 (centres undefined)	13.5 µM	≥ 20 µM	> 20 µM	> 4 µM	0.12 µM	> 20 µM	100 µM	> 20 µM	> 20 µM	0.026 µM	20 µM	> 20 µM	> 20 µM	> 4 µM	> 4 µM	> 4 µM	100 µM	16 µM	30 µM	18.9 µM	EC50 (Influenza B virus [18]): > 4 µM; IC50 [19]: 36 µM; EC50 (Felid alphaherpesvirus 1): > 4 µM; EC50 (Coxsackievirus B4 [20]): 4.5 µM; EC50 [21]: > 20 µM; EC50 (Vaccinia virus): > 20 µM; IC50 [22]: 0.252 µM; IC50 [23]: 4.14 µM; IC50 (CCRF-CEM): 32 µM; EC50 (Human alphaherpesvirus 2): > 20 µM; EC50 (Human alphaherpesvirus 1 [24]): > 20 µM; EC50 [25]: > 20 µM; EC50 (Influenza A virus H3N2 [26]): > 4 µM; EC50 (Feline coronavirus): > 4 µM; IC50 [27]: 0.288 µM; IC50 (L1210): 48 µM
Cc1cc(C)cc(S(=O)(=O)c2c(C(=O)NC(C)CC(N)=O)[nH]c3ccc(Cl)c(F)c23)c1 (centres undefined)	6.2 µM	100 µM	> 20 µM	> 4 µM	0.359 µM	> 20 µM	100 µM	> 20 µM	> 20 µM	0.0046 µM	20 µM	20 µM	> 20 µM	> 4 µM	> 4 µM	> 4 µM	100 µM	> 20 µM	> 10 µM	42.6 µM	EC50 (Influenza B virus [18]): > 4 µM; IC50 [19]: 25 µM; EC50 (Felid alphaherpesvirus 1): > 20 µM; EC50 (Coxsackievirus B4 [20]): 9 µM; EC50 [21]: > 20 µM; EC50 (Vaccinia virus): > 20 µM; IC50 [22]: 0.39 µM; IC50 [23]: > 40 µM; IC50 (CCRF-CEM): 27 µM; EC50 (Human alphaherpesvirus 2): > 20 µM; EC50 (Human alphaherpesvirus 1 [24]): > 20 µM; EC50 [25]: > 20 µM; EC50 (Influenza A virus H3N2 [26]): > 4 µM; EC50 (Feline coronavirus): > 20 µM; IC50 [27]: 3.39 µM; IC50 (L1210): 42 µM
Cc1cc(C)cc(S(=O)(=O)c2c(C(N)=O)[nH]c3ccc(Cl)cc23)c1	> 100 µM	> 100 µM	> 100 µM	> 100 µM	0.0003 µM	> 100 µM	> 100 µM	> 100 µM	> 100 µM	0.0011 µM	> 100 µM	> 100 µM	> 100 µM	> 100 µM	> 100 µM	> 100 µM	> 100 µM	> 100 µM	> 2 µM	> 100 µM	EC50 (Influenza B virus [18]): > 100 µM; IC50 [19]: 20 µM; EC50 (Felid alphaherpesvirus 1): > 100 µM; EC50 (Coxsackievirus B4 [20]): > 100 µM; EC50 [21]: > 100 µM; EC50 (Vaccinia virus): > 100 µM; IC50 [22]: 0.06 µM; IC50 [23]: 0.14 µM; IC50 (CCRF-CEM): 301 µM; EC50 (Human alphaherpesvirus 2): > 100 µM; EC50 (Human alphaherpesvirus 1 [24]): > 100 µM; EC50 [25]: > 100 µM; EC50 (Influenza A virus H3N2 [26]): > 100 µM; EC50 (Feline coronavirus): > 100 µM; IC50 [27]: 0.003 µM; IC50 (L1210): ≥ 500 µM
